Shown are actives, neighbours in structure and some others; about 4.1% of the full set was active somewhere.
hERG rescue – shields human hERG channel from block by proarrhythmic agents. Q12809. CHO-hERG, FluxOR thallium flux, dofetilide IC70 present. activation (rescue from dofetilide block), less the hit threshold, % at 10 µM. 310,000 tested, 0.51% active. AID 1511;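 active = activation above the mean of controls blocked by dofetilide plus 5 SD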;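 also: thallium influx through hERG after potassium depolarization seen as dye fluorescence rise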
KCNQ1 inh – blocks the human KCNQ1 potassium channel; AID 2642; CHO-K1 KCNQ1, FluxOR thallium flux fluorescence; hits give high values; P51787; B-score at 10 µM; 310,000 tested, 1.3% active;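 active = compounds whose thallium flux B-score, printed positive for inhibition, exceeds three library SD while starting fluorescence stays within three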;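 also: channel opened by potassium depolarization with thallium stimulus after 20 min compound exposure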
Cl transport mod – KCC2 (human) Cl- transport modulation; B-score of Tl+ flux slope (higher = more flux/activation; lower = inhibition) at 10 µM; Q9H2X9; KCC2 cells, thallium flux FluoZin-2 fluorescence; 190,000 tested, 2.2% active; AID 1456;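 active = thallium flux slope and its plate-corrected score both differing from the plate sample mean at a set confidence after two filtering rounds, in either direction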;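 also: slope of fluorescence scaled to starting intensity during 10 to 20 s after thallium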
Target sequence (Q9H2X9 whole entry, looked up): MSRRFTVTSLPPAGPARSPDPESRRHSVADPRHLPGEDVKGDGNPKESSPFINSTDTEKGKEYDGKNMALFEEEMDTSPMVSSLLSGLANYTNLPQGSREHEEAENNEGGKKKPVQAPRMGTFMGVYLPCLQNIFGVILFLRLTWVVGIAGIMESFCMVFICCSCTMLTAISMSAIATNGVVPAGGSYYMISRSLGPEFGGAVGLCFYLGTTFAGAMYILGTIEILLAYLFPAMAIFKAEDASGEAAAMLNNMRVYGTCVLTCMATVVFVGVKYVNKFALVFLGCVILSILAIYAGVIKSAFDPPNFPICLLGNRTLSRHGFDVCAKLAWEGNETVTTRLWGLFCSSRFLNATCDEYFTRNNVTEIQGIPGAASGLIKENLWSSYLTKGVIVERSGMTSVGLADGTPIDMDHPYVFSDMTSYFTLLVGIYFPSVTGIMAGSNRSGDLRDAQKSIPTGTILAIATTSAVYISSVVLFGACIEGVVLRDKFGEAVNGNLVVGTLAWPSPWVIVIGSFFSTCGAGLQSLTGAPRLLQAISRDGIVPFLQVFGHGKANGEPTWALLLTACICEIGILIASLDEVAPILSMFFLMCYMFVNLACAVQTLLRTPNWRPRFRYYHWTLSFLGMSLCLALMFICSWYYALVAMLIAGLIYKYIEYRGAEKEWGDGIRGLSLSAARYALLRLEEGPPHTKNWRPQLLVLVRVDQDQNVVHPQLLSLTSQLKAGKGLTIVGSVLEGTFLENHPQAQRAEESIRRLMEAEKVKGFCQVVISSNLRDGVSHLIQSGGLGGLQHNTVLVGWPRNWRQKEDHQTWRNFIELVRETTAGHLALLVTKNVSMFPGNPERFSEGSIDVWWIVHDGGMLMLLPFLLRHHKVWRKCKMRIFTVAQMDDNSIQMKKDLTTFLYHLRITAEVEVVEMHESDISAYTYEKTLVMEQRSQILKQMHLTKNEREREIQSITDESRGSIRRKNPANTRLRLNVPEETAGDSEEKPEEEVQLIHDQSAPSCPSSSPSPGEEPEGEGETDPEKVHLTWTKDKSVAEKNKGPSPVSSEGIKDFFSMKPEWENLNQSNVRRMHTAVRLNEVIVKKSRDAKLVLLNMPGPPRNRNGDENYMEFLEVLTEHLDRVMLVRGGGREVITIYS
KCNK9 block – blocks the human KCNK9 two-pore domain potassium channel; Q9NPC2; HEK293 KCNK9, FluxOR thallium flux fluorescence; hits give low values; B-score at 10 µM; 310,000 tested, 1.2% active; AID 488922;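 active = ratio B-score over 3 SD below the library mean, with starting fluorescence within 5 SD of its mean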;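 also: negative B-score means less thallium flux so channel inhibition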
KCNQ1 act – potentiates or activates the human KCNQ1 potassium channel | P51787 | 310,000 tested, 0.35% active | B-score at 10 µM | CHO-K1 KCNQ1, thallium flux FluxOR fluorescence; hits give high values;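 active = fluorescence ratio B-score, a plate-corrected score, at least three library SD, with initial intensity B-score within 5 SD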
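assay system = CHO-K1 cells stably expressing KCNQ1 | medium = assay buffer, equal DMSO in all wells | timing = 37 °C overnight plating, 90-min dark dye load, 20-min compound pretreatment | measured by = kinetic FluxOR thallium fluorescence, 10-s 1-Hz baseline, 110-s post-stimulus read | measure = fluorescence change relative to baseline, converted to B score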
KCNK3 inh – human KCNK3 channel inhibition, primary screen; CHO-KCNK3 thallium flux, FluxOR fluorescence; hits give low values; B-score at 10 µM; 340,000 tested, 0.84% active;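 active = B-score under library mean minus 4 SD, starting fluorescence ratio at most library mean plus 5 SD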;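 also: more negative B-score means stronger inhibition of thallium flux through KCNK3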
* hit, by the source's call; i = inactive; . = not tested or not shown.

SMILES | hERG rescue | KCNQ1 inh | Cl transport mod | KCNK9 block | KCNQ1 act | KCNK3 inh
CCOC(=O)c1c(CNCCN(CC)CC)n(C)c2cc(Br)c(OC)cc12 | -8 | i | -3* | i | i | i
Cc1ccccc1-c1nc(S(=O)(=O)c2ccc(Br)cc2)c(NCc2cccnc2)o1 | -17 | i | -0.84 | i | i | -9.1*
Cc1ccccc1NC(=S)NC(=O)c1cc(-c2ccccc2)nc2ccccc12 | 3 | i | 14* | i | 19* | i
CC(/C=N/n1c(C2CCCCC2)n[nH]c1=S)=C\c1ccccc1 | -8 | i | 0.28 | i | 21* | i
CN(C)c1nc(/C=C(\C#N)C(N)=O)c(Cl)n1-c1ccc(F)cc1 | -3 | i | -0.004 | i | i | i
COc1ccc(-c2ccc(SCc3ccccn3)nn2)cc1OC | -10 | i | 0.067 | i | i | i
CCC(=O)N(CC)c1nc(-c2ccc(OC)cc2)cs1 | 9.0* | i | -0.61 | i | i | i
CCOC(=O)COc1nc2ccc(Br)cc2c(-c2ccccc2)c1C(C)=O | -6 | i | . | i | i | i
Cc1ccc(C)c2sc(NC(=O)c3ccc(N4CCCCC4)c([N+](=O)[O-])c3)nc12 | -2 | i | 0.19 | -7.8* | i | i
Fc1ccccc1NC(=S)N/N=C/c1ccccc1Br | -3 | i | 6.2* | i | i | i
N#Cc1cccc(NC(=O)CCN2C(=O)C3CCCCC3C2=O)c1 (centres undefined) | . | . | . | . | . | i
CC1CCCN(S(=O)(=O)c2ccc(C(=O)Nc3nnc(-c4ccccc4Cl)o3)cc2)C1 (centres undefined) | -3 | i | 21* | i | i | i
COc1ccc(C2=Nn3c(nnc3-c3cccnc3)SC2)cc1OC | -12 | i | . | i | i | i
COCc1cc(C)nc(SCc2ccccc2)c1C#N | -7 | i | . | i | i | i
Cc1ccc(C(=O)/C=C/Nc2cccc([N+](=O)[O-])c2)o1 | -9 | i | 1.2 | i | i | i
CCCc1cc2c(cc1NC(=O)c1ccc(C(C)(C)C)cc1)OCO2 | -6 | i | 1.3 | -7.7* | i | i
CC(C)/C(=N\NC(=O)Nc1ccccc1)c1ccccc1 | -8 | i | 0.013 | i | i | i
S=c1[nH]nc(-c2ccco2)n1/N=C/c1cccs1 | -4 | i | 2.3 | i | i | i
C=CC1=CCN(S(=O)C(C)(C)C)[C@@H]1CCO (some centres undefined) | . | . | . | . | . | i
O=C(Nc1nnc(-c2ccco2)o1)c1ccc2ccccc2c1 | 6.8* | i | 38* | i | i | i
CCOc1ccc(NC(=O)COc2ccc(OC)cc2)cc1 | -8 | i | . | i | i | i
CC(Sc1nnc(-c2ccco2)o1)C(=O)NCCC1=CCCCC1 (centres undefined) | -4 | i | -1.3 | i | i | i
Cc1nc(SC2CCOC2=O)c2c(C)c(C)sc2n1 (centres undefined) | -3 | i | 7.1* | i | i | i
CCOC(=O)/C(=N/Nc1ccc(Br)cc1)N1CC(C)OC(C)C1 (centres undefined) | . | . | . | . | . | -8.7*
COc1ccc(C(=O)NC(=S)N2CCC(C)CC2)cc1 | 8.2* | i | . | i | i | i
SMILES | hERG rescue | KCNQ1 inh | Cl transport mod | KCNK9 block | KCNQ1 act | KCNK3 inh
Cc1c(NC(=O)CN2c3cccc4cccc(c34)S2(=O)=O)c(=O)n(-c2ccccc2)n1C | -3 | i | 0.039 | i | i | i
CCOc1ccc(C(=O)CCC(=O)NC(C)C(=O)OC)cc1 (centres undefined) | -10 | i | -0.19 | i | i | i
CCNc1nc(NCC)n2c(SCC(=O)Nc3ccccc3)nnc2n1 | 6.5* | i | 0.47 | i | i | i
Cc1ccccc1Nc1nnc(SCC(=O)Nc2ncc(C(F)(F)F)cc2Cl)s1 | -9 | i | -1.7 | i | i | i
COc1ccc(-c2c(C)nc3c(-c4ccsc4)cnn3c2N)cc1 | -7 | i | . | i | i | i
O=C(O)C1=C[C@@H](c2csc3ccccc23)C[C@@H](OCc2ccc(CO)cc2)O1 | -10 | i | -3.1* | i | i | i
